Screens deposited in PubChem by several laboratories.
RanGTP-Impb inh – disruptors of Ran-importin-beta complex formation – biochemical, FRET, CFP-Ran, YFP-importin-beta, homogeneous, primary screen | cell-free CFP-Ran/YFP-importin-beta FRET ratio | inhibition, % (test concentration not listed) | hit rate 1.1% among 300,000;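 active = more than half of the replicate wells show a fall in the fluorescence ratio signal beyond about 16%, limit read from the data, passing the limit was not always enough; inconclusive = exactly half of the replicate wells pass the set limit; inactive = fewer than half of replicates pass the limit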;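 note: 0% = DMSO wells and 100% = Ran loaded with GDP instead of GTP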
Runt-SMMHC FRET – inhibitors of human RUNX1 Runt domain binding to CBFb-SMMHC; Q01196+Q13951; Cerulean-Runt/Venus-CBFb-SMMHC FRET ratio 530/480, 1 h; inhibition, % at 20 µM; hit rate 0.74% among 220,000; AID 1434;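 active = mean inhibition across duplicate retests at 20 µM reaching about 50%, limit read from the data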;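 note: 0% = DMSO wells and 100% = wells with excess untagged CBFb-SMMHC; inhibitors lower the FRET ratio by blocking Runt binding to CBFb-SMMHC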
Target sequence (Q01196 whole entry, looked up, the tested form may be a part): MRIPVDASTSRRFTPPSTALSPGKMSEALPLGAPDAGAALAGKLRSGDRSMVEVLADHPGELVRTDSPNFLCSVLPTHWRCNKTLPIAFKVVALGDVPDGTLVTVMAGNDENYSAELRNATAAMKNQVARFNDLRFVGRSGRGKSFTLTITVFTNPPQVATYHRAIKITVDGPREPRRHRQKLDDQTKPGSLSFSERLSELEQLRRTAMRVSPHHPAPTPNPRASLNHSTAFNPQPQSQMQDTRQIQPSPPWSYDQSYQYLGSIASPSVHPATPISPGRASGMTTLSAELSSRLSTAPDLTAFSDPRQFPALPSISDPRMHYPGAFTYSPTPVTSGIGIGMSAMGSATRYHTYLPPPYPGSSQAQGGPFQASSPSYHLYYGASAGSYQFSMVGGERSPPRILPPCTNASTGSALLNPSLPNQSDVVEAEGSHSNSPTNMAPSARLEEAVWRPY
Target sequence (Q13951 whole entry, looked up, the tested form may be a part): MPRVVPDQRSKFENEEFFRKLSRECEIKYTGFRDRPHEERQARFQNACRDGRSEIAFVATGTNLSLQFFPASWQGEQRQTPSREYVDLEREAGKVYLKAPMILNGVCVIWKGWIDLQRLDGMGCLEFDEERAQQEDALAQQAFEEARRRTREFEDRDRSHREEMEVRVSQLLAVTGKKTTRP
CaV13 ICDI inh – Disruptors of the CACNA1D IQ motif to Ca2+-dependent inactivation inhibitor domain association, primary screening, Förster resonance energy transfer in intact living …. hit rate 0.098% among 340,000. AID 743397. HEK cells, CFP/YFP FRET ICDI-IQ, plate reader, 10 min; percent FRET-ratio fall versus neutral wells. inhibition, % at 12.3 µM;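 active = mean replicate inhibition of at least 30% and at least 1% of replicates passing that level; inconclusive = only one of the two criteria is met; inactive = neither criterion is met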;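 note: 0% = median of the neutral control wells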
Runt-CBFb FRET – blocks binding of human RUNX1 Runt domain to CBFb; Cerulean-Runt/Venus-CBFb FRET ratio 530/480, 1 h; hit rate 0.46% among 220,000; inhibition, % at 20 µM; Q01196+Q13951; AID 1496;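 active = inhibition over about 50% at 20 µM in the single-dose screen, limit read from the data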;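 note: 0% = DMSO wells and 100% = excess unlabeled CBFb competitor control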
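Reagent – Venus-CBFb binding partner, 100 nM · Assay system – Cerulean-tagged RUNX1 Runt domain (FRET donor) fusion protein · Input – 100 nM per protein · Incubation – two 1 h room-temperature incubations shielded from light · Measured by – FRET fluorescence · Medium – Tris buffer pH 7.5 with salts and BSA · Benchmarks – unlabeled CBFb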
YIC counter – counter-screen for RanGTP-importin-beta inhibitors: YIC FRET probe | IC50, µM | Purified YIC probe, intramolecular FRET ratio YFP/CFP | hit rate 40% among 1,000 | shares compounds with RanGTP-Impb inh | AID 435026;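 active = fitted half-maximal inhibitory concentration no more than tenfold above the top dose tested; inconclusive = flat fit with 30 to 70% activity, or poor fit; inactive = half-maximal concentration beyond tenfold above the top dose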
The depositor's hits bear a star; ? = inconclusive; · = not tested or not shown. In the library only some 1.2% were active in any assay of this set; here they are far more common.

SMILES | RanGTP-Impb inh | Runt-SMMHC FRET | CaV13 ICDI inh | Runt-CBFb FRET | YIC counter
O=C(COC(=O)C1COc2ccccc2O1)Nc1ccccc1OC(F)F (centres undefined) | · | · | -5.6 | · | ·
C[C@H](O)c1[nH]c2cc(F)ccc2c1[C@H](C)O | 17.5* | · | -4.8 | · | >50
O=C(O)C(=O)/C(=C\c1cccc(Cl)c1)c1ccc2ccccc2n1 | -9.4 | 37.1 | -1.9 | 6.0 | ·
CCN(CC)Cc1c(O)ccc2c(C)c(CC(=O)OC)c(=O)oc12 | 31.6* | 80.2* | -5.0 | 116.8* | 13.6*
O=C(C1CCCCC1)N1CC(=O)N2CCc3ccccc3C2C1 (centres undefined) | 20.6* | 2.6 | · | -0.3 | >50
COc1ccc(OC)c(CCNC(=O)CCCC(=O)n2ncc3cc(C)ccc32)c1 | ? | · | -5.8 | · | ·
O=C(Nc1cccc(O)c1)C(Cc1ccccc1)N1C(=O)c2cccc3cccc(c23)C1=O (centres undefined) | -2.8 | -5.6 | -17.4 | -3.7 | ·
N#Cc1c(N)nc2c(c1-c1ccc(F)cc1)CCC2 | 20.9* | 29.0 | -4.1 | 19.3 | 9.91*
CN(C)/C=C/C(=O)/C=C/c1ccc(Cl)cc1 | 22.1* | 1.3 | -4.3 | 0.5 | >50
Nn1c(SCC(=O)Nc2nccs2)nnc1-c1cccnc1 | · | · | -2.3 | · | ·
Cc1cccc(C(=O)Nc2sc(C)c(-c3ccccc3)c2C#N)c1 | 38.9* | 3.9 | · | 3.4 | >50
Cc1cc(NS(=O)(=O)c2ccc(NC(=O)c3ccc([N+](=O)[O-])c(Cl)c3)cc2)no1 | 6.8 | · | -5.3 | · | ·
Cc1cccn2c(=O)c3cc(S(=O)(=O)c4ccccc4)c(=N)n(Cc4ccc(F)cc4)c3nc12 | -1.9 | · | -3.3 | · | ·
CCN1/C(=C2\SC(=S)N(Cc3ccccc3)C2=O)Sc2ccccc21 | 23.6* | -26.8 | -2.9 | -153.3 | >50
CC(=O)N1CC(C)Oc2ccc(S(=O)(=O)NC(CC(=O)O)c3ccc(C)cc3C)cc21 (centres undefined) | 1.3 | · | -2.9 | · | ·
CCn1c(SCC(=O)NC(C)(C)C)nnc1-c1ccccn1 | 3.0 | 2.0 | -5.5 | 16.8 | ·
Cc1occc1C(=O)N(Cc1nc(-c2ccccc2)no1)C(C)C | -3.2 | · | -14.6 | · | ·
CCc1nc(N)c(C#N)c(-c2ccc(F)cc2)c1C | 22.8* | 1.1 | · | 1.0 | >50
O=C(Nc1ccc(SC(F)F)cc1)c1ccc(F)cc1 | ? | 1.6 | 0.8 | -1.9 | ·
COc1cccc(C(=O)Nc2ccccc2NC(=O)c2cccc(OC)c2)c1 | -0.3 | · | -0.6 | · | ·
CCCc1cc(NCCCN2CCOCC2)n2c(nc3ccccc32)c1C#N | 13.5 | 61.5 | · | 12.5 | ·
COC(=O)/C(C#N)=C/c1c(N2CCCCCC2)nc2ccccn2c1=O | 3.8 | · | -4.5 | · | ·
CN1C(=O)C2(NC(=O)c3ccccc3N2C)c2ccccc21 (centres undefined) | -3.2 | -3.5 | -2.0 | -1.7 | ·
CCc1ccc(C(=O)c2cc3ccc(O)cc3oc2=O)cc1 | 44.9* | · | 1.3 | · | 10.9*
O=c1[nH]c(SCc2ccccc2F)nc2ccccc12 | 1.9 | -2.3 | -5.6 | -2.4 | ·
SMILES | RanGTP-Impb inh | Runt-SMMHC FRET | CaV13 ICDI inh | Runt-CBFb FRET | YIC counter
CCc1ccc(C(C)NC(=O)c2ncn[nH]2)cc1 (centres undefined) | 0.6 | 3.2 | -4.4 | -1.7 | ·
Cc1ccc(-c2c(C#N)c(N)nc3c2CCCC3)s1 | 21.6* | 7.4 | -4.5 | 7.1 | 27.1*
O=[N+]([O-])c1nccn1CC(O)CCN1CCOCC1 (centres undefined) | · | · | -10.7 | · | ·
O=C(NCc1ccc2c(c1)OCO2)c1cnc2ccccn2c1=O | 2.8 | -11.6 | -4.1 | -2.3 | ·
COc1ccccc1N=C(C)C1=C(O)CC(c2ccccc2)CC1=O (centres undefined) | 20.0* | -0.6 | -2.9 | -1.9 | >50
O=S1(=O)CC(N2CC=CC2)CN1C1CCCCC1 (centres undefined) | · | · | -11.2 | · | ·
CCOC(=O)C1=C(C)OC(N)=C(C#N)C1c1cc(OC)c2c(c1)OCO2 (centres undefined) | 0.5 | 1.2 | -1.0 | -0.6 | ·
COC(=O)Cn1c(=O)c2c(nc3n2CCCN3CCc2ccccc2)n(C)c1=O | 25.3* | · | -1.2 | · | >50
O=C(c1ccccc1)c1cc2ccc(O)cc2oc1=O | 27.4* | 174.0* | -4.7 | · | 18.2*
COc1cc(S(=O)(=O)NCCCN2CCOCC2)ccc1Cl | 17.4* | 2.9 | -5.0 | 1.2 | >50
Cc1ccc2oc(-c3cccc(NC(=S)NC(=O)/C=C/c4ccco4)c3)nc2c1 | 1.9 | -3.6 | · | -18.0 | ·
CCS(=O)(=O)c1ccc(S(=O)(=O)CC)s1 | 36.1* | -0.5 | -5.8 | -1.2 | >50
CC1Cc2cc(S(=O)(=O)NCc3ccccc3)ccc2N1C(=O)C1CC1 (centres undefined) | 18.2* | · | -3.8 | · | >50
Cc1c(NC2=CC(=O)CCC2)c(=O)n(-c2ccccc2)n1C | 17.8* | 2.8 | -5.3 | 1.7 | >50
COc1ccc(N=Cc2cc(Cc3ccccc3Cl)cc([N+](=O)[O-])c2O)cc1OC | 15.6* | -15.0 | · | -6.4 | >50
COc1ccc(CNc2ccc3c(c2)ncn3-c2ccccc2OC)cc1 | 29.1* | 6.6 | · | 5.7 | >50
O=C(c1ccc(Br)cc1)c1cc2ccc(O)cc2oc1=O | 32.6* | · | 2.9 | · | 19.9*
N#C/C(=C/c1ccc(O)c(O)c1)c1nc2ccccc2[nH]1 | 38.5* | · | -5.2 | · | 3.93*
COc1cc(OC)cc(C(=O)Nc2sc3c(c2C(N)=O)CCC3)c1 | 18.5* | · | -2.9 | · | >26
COc1ccc2cc(CCN3C(=O)c4ccccc4C3=O)c(=O)[nH]c2c1 | 20.4* | -0.9 | -6.3 | -0.6 | >50
O=C(Cc1cc(=O)oc2cc(O)ccc12)N[C@@H](Cc1c[nH]c2ccccc12)C(=O)O | 20.6* | · | -2.4 | · | >50
CCc1nc2sc(C#N)c(N)c2c2c1CCCC2 | 3.9 | · | -7.4 | · | ·
Cc1cc(Cl)ccc1OCC(=O)OCC(=O)N(CC(C)C)c1c(N)n(Cc2ccccc2)c(=O)[nH]c1=O | 2.6 | · | -4.2 | · | ·
Cc1ccccc1-n1cnc2cc(NCc3cccs3)ccc21 | 22.3* | 5.6 | · | 0.5 | >50
COc1ccccc1C(=O)N1CCN(Cc2ccc3c(c2)OCO3)CC1 | ? | 8.8 | -4.3 | 1.1 | ·
SMILES | RanGTP-Impb inh | Runt-SMMHC FRET | CaV13 ICDI inh | Runt-CBFb FRET | YIC counter
O=C(NC1CC1)c1ccc2c(Cl)c3c(nc2c1)CCCC3 | 17.5* | -0.1 | 3.3 | -4.0 | >50
Cc1nc2ccccc2c(=O)n1/N=C/C=C/c1ccccc1 | -0.8 | -0.4 | -4.1 | 0.0 | ·
CCOC(=O)C/C(=N\Nc1ncnc2ccccc12)c1ccccc1 | 23.1* | · | -3.6 | · | >50
O=S(=O)(Nc1nc2ccccc2nc1-[n+]1cccc(N=C([O-])c2ccccc2Cl)c1)c1ccccc1 | 24.0* | 75.0* | · | 47.8 | 6.74*
COc1cccc(C(=O)Nc2cc(C(=O)NCCc3ccccc3)ccc2Cl)c1 | 6.4 | 6.7 | -9.3 | 3.2 | ·
Cc1ccc(C(=O)NCc2ccco2)cc1S(=O)(=O)N1CCCC1 | -1.3 | · | · | · | ·
N=c1oc2ccccc2cc1-c1nc(-c2ccc(Cl)cc2)cs1 | 16.7* | -149.8 | -4.4 | -45.7 | 32.3*
O=c1c2ccccc2sc2ccc(C#CC3(O)CCCCC3)cc12 | 30.2* | · | -10.4 | · | 21.8*
